Screening results deposited in PubChem by several laboratories.
DAT uptake mod: human DAT dopamine uptake with cocaine, either direction | Q01959 | LLC-PK1 hDAT cells, [14C]-dopamine uptake with cocaine IC80; actives deviate in either direction | B-score at 10 µM | hit rate 1.3% among 110,000 | AID 449768;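 active means Z score or B-score, a plate-position-corrected score, falls beyond the plate's 99.7% confidence bounds, in either direction; inactive means both scores lie inside the 99.7% bounds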;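 further: scored against the spread of the other compound wells on the same plate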
D1 mod: allosterically modulates the human D1 dopamine receptor | P21728 | HEK293 D1, CRE-luciferase, dopamine EC30 potentiation; actives deviate in either direction | B-score at 10 µM | hit rate 5.9% among 58,000;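 active means luminescence count or its row- and column-corrected plate score outside the 99.7% band of the plate's sample wells, on either side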
Target sequence (P21728 whole entry, looked up): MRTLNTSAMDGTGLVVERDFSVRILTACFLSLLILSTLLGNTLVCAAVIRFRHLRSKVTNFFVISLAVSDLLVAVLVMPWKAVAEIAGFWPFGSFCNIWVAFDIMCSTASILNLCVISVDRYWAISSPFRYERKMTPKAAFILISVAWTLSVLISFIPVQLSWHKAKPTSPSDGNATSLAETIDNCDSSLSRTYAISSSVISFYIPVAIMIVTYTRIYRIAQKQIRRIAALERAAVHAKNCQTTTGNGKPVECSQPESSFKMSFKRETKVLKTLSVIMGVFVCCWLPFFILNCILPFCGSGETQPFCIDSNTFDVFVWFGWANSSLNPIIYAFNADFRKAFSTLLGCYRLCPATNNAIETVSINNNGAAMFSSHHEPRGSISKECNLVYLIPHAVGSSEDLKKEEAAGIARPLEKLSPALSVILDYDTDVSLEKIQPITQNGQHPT
WNV protease inh: blocks West Nile virus NS2B-NS3 protease activity; z-score (concentration not given with the values); hit rate 0.18% among 65,000; P06935; WNV NS2B-NS3 protease, fluorogenic substrate Ex360/Em465; hits give low values; in the data active means z-score below about -3
AP ELISA ortho: orthogonal test for alternative complement pathway inhibitors. Human serum alternative complement pathway, LPS-coated ELISA, C3 deposition; tested in compound mixtures. inhibition, % at 5 µM. hit rate 0.08% among 62,000;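 active means inhibition above 30% in each of the two pooled mixtures holding the compound, so the lower value exceeds 30%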;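 further: 0% = serum in Mg-EGTA without compound and 100% = EDTA serum blank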
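Assay system: human serum alternative complement pathway, C3 deposition on LPS-coated wells; Dosing: 5 µM per compound in ten-compound mixtures; Detection: Anti-C3 ELISA, OD 450 nm; Buffer or medium: Mg2+-EGTA GVB++ buffer containing human serum at 1:15 dilution; Timing: 1 h at 37 °C; Replication: two different pools per compound.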
* = called active by the depositor. Shown is part of a subset that was picked to be rich in hits.

What do the screens show for `O=C(NCc1cccnc1)NC1(C(F)(F)F)Oc2ccccc2O1`?
DAT uptake mod: -5.8*; D1 mod: 0.5; WNV protease inh: 1.2; AP ELISA ortho: 7

Results for Cc1ccc(NC(=O)C2CCCN2C(=O)Oc2ccccc2)cc1 (stereo unspecified) ?
DAT uptake mod: -0.021; D1 mod: 0.44; WNV protease inh: 0.11; AP ELISA ortho: -7

How did CN1CCc2c(sc3c2c(=O)n(-c2ccccc2)c2n[nH]c(=S)n32)C1 do in these assays?
DAT uptake mod: -1.3

What do the screens show for `O=C(c1ccc2c(c1)OCO2)N1CCCc2ccccc21`?
DAT uptake mod: 0.81; D1 mod: -0.11; WNV protease inh: -0.24

Results for O=C(O)c1cccc(COc2ccccc2Cl)c1 ?
DAT uptake mod: 1.1; D1 mod: -5.3*; WNV protease inh: -0.49; AP ELISA ortho: 6

How did COc1ccccc1-c1nc(C(N)=O)c2[nH]c(=O)n(-c3cccc(C)c3)c2n1 do in these assays?
DAT uptake mod: 0.94; D1 mod: 2.7; WNV protease inh: -0.02; AP ELISA ortho: 5

How did Cn1c(N)c(C(=O)CCl)c(=O)n(C)c1=O do in these assays?
DAT uptake mod: -0.49

How did CC(C)c1ccc2oc(-c3ccc(NC(=O)c4ncn[nH]4)cc3)nc2c1 do in these assays?
DAT uptake mod: -0.36; D1 mod: -0.29; WNV protease inh: -0.8; AP ELISA ortho: 5

How did CC(C)NCc1c(O)c(Br)cc2oc3c(c12)CCCC3 do in these assays?
DAT uptake mod: -0.51; D1 mod: 1.8; WNV protease inh: -4*; AP ELISA ortho: 16

How did CC1=Nn2c(nnc2-c2cccs2)SC1 do in these assays?
DAT uptake mod: -3.4*

How did COc1ccc(CCn2c(=N)c(C(=O)NCc3ccco3)cc3c(=O)n4ccccc4nc32)cc1 do in these assays?
D1 mod: -3.7*; WNV protease inh: 0.05; AP ELISA ortho: 6

What do the screens show for `COc1ccc(CCN2C(=O)CC(N3CCN(c4ccccn4)CC3)C2=O)cc1OC` (stereo unspecified)?
DAT uptake mod: 1.8; D1 mod: 0.18; WNV protease inh: -0.41; AP ELISA ortho: 33*

How did CCOc1cc(C2C(C(=O)c3ccc(C)o3)=C(O)C(=O)N2CCc2ccccc2)ccc1O (stereo unspecified) do in these assays?
DAT uptake mod: -4.6*; D1 mod: -0.087; WNV protease inh: 1.7; AP ELISA ortho: 12

How did COc1ccc2[nH]c3c(NCCCN4CCCC4=O)ncnc3c2c1 do in these assays?
DAT uptake mod: 2.9*

What do the screens show for `CCN(CC)C(=O)C1CCCN(c2ncnc3c2cnn3-c2ccc(Cl)cc2)C1` (stereo unspecified)?
D1 mod: -3.6*; WNV protease inh: -0.65; AP ELISA ortho: 1

Results for CCCCCCCCCCCCCCCC(=O)OC[C@H](COP(=O)([O-])OCC[N+](C)(C)C)OC(=O)CCCCCCCCCCCCCCC ?
DAT uptake mod: -0.44

How did Cc1cccc(NC(=O)CCSc2nncn2C)c1 do in these assays?
DAT uptake mod: -0.39

Results for Cc1ccc(C(=O)Nc2cc(C)c(OCC(=O)N3CCOCC3)c(C)c2)cc1 ?
DAT uptake mod: 2.3*

How did Cc1c(NC(=O)c2cc3nc(-c4ccc(Cl)cc4)cc(C(F)(F)F)n3n2)c(=O)n(-c2ccccc2)n1C do in these assays?
DAT uptake mod: 0.87

Results for O=S(=O)(NCCCN1CCN(c2ccccc2F)CC1)c1cccc2cccnc12 ?
DAT uptake mod: 1.7; D1 mod: -2.9*; WNV protease inh: 0.55; AP ELISA ortho: 12

Results for Cc1cc(Br)c2[nH]c3c(c2c1)CCCC3=O ?
DAT uptake mod: 0.068

What do the screens show for `Cc1ccc2nc(SCC(=O)Nc3nnc(SCC(N)=O)s3)[nH]c2c1`?
DAT uptake mod: 0.61

What do the screens show for `CC(=O)c1c(C)[nH]c(C(=O)Nc2ccc3c(c2)OCCO3)c1C`?
DAT uptake mod: -1.3; D1 mod: -2.7*; WNV protease inh: -0.03; AP ELISA ortho: 9

Results for COC(=O)c1cc2c(=O)n3ccccc3nc2n(C)c1=N ?
D1 mod: 1.3; WNV protease inh: 1.3; AP ELISA ortho: 32*

Results for Cc1ccc(-c2cc(C(=O)N3CCCC3)no2)cc1 ?
DAT uptake mod: 1.7; D1 mod: -5.2*; WNV protease inh: -0.26; AP ELISA ortho: 14

What do the screens show for `Cc1cc(C)n(-c2ccc(C(=O)Nc3nnc(C)s3)cc2)n1`?
DAT uptake mod: 0.39

Results for O=C(O)C1C2C=CC(O2)C1C(=O)NCc1ccccc1Br (stereo unspecified) ?
DAT uptake mod: -0.45

Results for COC(=O)c1cc2c(=O)n3ccccc3nc2n(Cc2cccnc2)c1=N ?
DAT uptake mod: 0.75; D1 mod: 0.94; WNV protease inh: 0.99; AP ELISA ortho: -6

What do the screens show for `COC(=O)c1ccccc1NC(=O)CC(NCc1ccccc1)C(=O)O` (stereo unspecified)?
DAT uptake mod: 0.2; D1 mod: 2.4*; WNV protease inh: 0.15; AP ELISA ortho: 4

How did COc1ccccc1CCNCc1ccc(OC)c(OCc2ccccc2)c1 do in these assays?
DAT uptake mod: -0.019

Results for CCCN(CC1CC1)S(=O)(=O)c1ccc(-n2cnnn2)c(OC)c1 ?
DAT uptake mod: 1

Results for COc1cccc2cc(-c3csc(CCn4nc(C)cc4C)n3)c(=O)oc12 ?
DAT uptake mod: 0.22; WNV protease inh: -4.6*; AP ELISA ortho: -2

Results for Cc1cc(C)c(NC(=O)CSc2nnc(Cc3cccn3C)n2-c2ccc(F)cc2)c(C)c1 ?
DAT uptake mod: 1.2; D1 mod: -0.16; WNV protease inh: 1; AP ELISA ortho: 9

Results for CCNC(=O)CSc1nc2ccccc2c(=O)n1-c1cc(OC)ccc1OC ?
DAT uptake mod: -0.15

What do the screens show for `COc1ccc(C(=O)Cn2c(N3CCOCC3)nc3ccccc32)cc1OC`?
D1 mod: -3*; WNV protease inh: 0.02; AP ELISA ortho: 10

Results for CN(C)CCCNC(=O)C1CCNCC1 ?
DAT uptake mod: 0.51; D1 mod: -3*; WNV protease inh: -0.88; AP ELISA ortho: 10

Results for CCOc1cc(S(=O)(=O)N2CCCCC2)ccc1Cl ?
D1 mod: -4*; WNV protease inh: 1.2; AP ELISA ortho: 16

Results for Cc1cc(C)n(CC(=O)c2ccccc2)c(=O)c1C#N ?
DAT uptake mod: 0.037; D1 mod: -0.84; WNV protease inh: -0.77

How did CC(Oc1ccc(Cl)cc1Cl)C(=O)Nc1ccc(N2CCN(C)CC2)cc1 (stereo unspecified) do in these assays?
DAT uptake mod: 1.3; D1 mod: -4.8*; WNV protease inh: -0.66; AP ELISA ortho: 18

What do the screens show for `Cc1ccc(C(=O)/C=C/Nc2ccccc2C(N)=O)o1`?
DAT uptake mod: -0.023; D1 mod: -4.1*; WNV protease inh: -1.2; AP ELISA ortho: 7

Results for O=C(/C=C/c1ccccc1)NC(NC(=S)Nc1ccc(Cl)cc1)C(Cl)(Cl)Cl (stereo unspecified) ?
DAT uptake mod: -2.8*
